Publication PMC3331960 (Nature chemical biology, 2012)
Values joined by “and” are separate entries in the source; they are usually repeats but may differ in a detail not shown here. Equal values may be shown once.

How the values were obtained:
[1] = target: TIR1-IAA28 (Arabidopsis thaliana, UniProt Q570C0+Q9XFM0); assay: [3H]-IAA homologous competitive binding, TIR1-IAA28; settings: Kd (Mean ± SEM), TIR1-IAA28, homologous competition
Method in brief: (§1)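 Homologous competition: insect-cell ASK1-TIR1 (0.44 μg) plus E. coli GST-Aux/IAA (1:10 molar), in pH 8.0 Tris binding buffer, >1 h at 4°C. Fixed [³H]-IAA (5, 10, 25 or 100 nM, kept below half the IC50) with rising cold IAA. Filter binding, scintillation counting. Specific binding fitted to a one-site competition model by nonlinear regression. Independent assays run in triplicate.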

[2] = target: IAA7 (Arabidopsis thaliana, UniProt Q38825); assay: [3H]-IAA binding at 200 nM, IAA7 alone; settings: 200 nM [3H] IAA
Method in brief: (§2)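 ASK1-TIR1 (tagged, co-expressed in Hi5 insect cells) and GST-Aux/IAA or mutant (E. coli), at 0.44 μg and 1:10 molar ratio as applicable, or synthetic biotinylated degron peptide. Incubated >1 h at 4°C in Tris-HCl pH 8.0/200 mM NaCl/10% glycerol/0.1% Tween 20 with [³H]-IAA (20 Ci/mmol). Trapped on PEI-treated glass-fibre filters, washed thrice, scintillation counted. Nonspecific binding determined with 1000x cold IAA.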

[3] = target: TIR1-IAA3 (Arabidopsis thaliana, UniProt Q38822+Q570C0); assay: [3H]-IAA saturation binding, TIR1-IAA3; settings: Kd (Mean ± SEM)
Method in brief: (§3)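 Saturation binding: insect-cell ASK1-TIR1 (0.44 μg) with GST-tagged full-length, truncated or degron-mutated IAA protein from E. coli (1:10 molar). Incubated >1 h at 4°C in pH 8.0 Tris/NaCl/glycerol/Tween buffer with at least six [³H]-IAA concentrations either side of the KD. Filter-trapped and scintillation counted; nonspecific binding determined with 1000x cold IAA. KD by nonlinear regression; independent assays in triplicate.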

[4] = target: T1, TIR1-IAA7 (Arabidopsis thaliana, UniProt Q38825+Q570C0); assay: [3H]-IAA radioligand binding
T1 sequence (Q570C0 1-594): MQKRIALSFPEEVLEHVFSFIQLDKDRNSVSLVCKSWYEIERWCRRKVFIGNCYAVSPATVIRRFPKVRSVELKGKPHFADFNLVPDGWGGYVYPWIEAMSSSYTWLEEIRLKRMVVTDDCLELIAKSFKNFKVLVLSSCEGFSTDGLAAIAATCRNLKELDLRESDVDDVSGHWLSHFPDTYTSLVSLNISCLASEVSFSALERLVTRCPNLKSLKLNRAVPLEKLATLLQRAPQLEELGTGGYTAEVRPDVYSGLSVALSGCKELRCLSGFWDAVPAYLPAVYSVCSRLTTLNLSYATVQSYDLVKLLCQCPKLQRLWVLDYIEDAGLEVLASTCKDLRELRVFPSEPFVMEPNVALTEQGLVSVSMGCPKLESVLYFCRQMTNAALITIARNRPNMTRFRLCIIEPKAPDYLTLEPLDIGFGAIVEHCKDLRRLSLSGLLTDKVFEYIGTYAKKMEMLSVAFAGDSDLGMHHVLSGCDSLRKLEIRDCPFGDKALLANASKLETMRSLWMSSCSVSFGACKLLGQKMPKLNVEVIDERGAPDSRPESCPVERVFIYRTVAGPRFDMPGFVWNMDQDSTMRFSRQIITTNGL
T1 sequence (Q39255 1-160 partner): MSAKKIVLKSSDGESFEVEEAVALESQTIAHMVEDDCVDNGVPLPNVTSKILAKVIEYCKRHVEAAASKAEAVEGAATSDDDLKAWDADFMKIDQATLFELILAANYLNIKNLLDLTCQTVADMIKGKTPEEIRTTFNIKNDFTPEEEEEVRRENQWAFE
T1 sequence (Q38825 1-243): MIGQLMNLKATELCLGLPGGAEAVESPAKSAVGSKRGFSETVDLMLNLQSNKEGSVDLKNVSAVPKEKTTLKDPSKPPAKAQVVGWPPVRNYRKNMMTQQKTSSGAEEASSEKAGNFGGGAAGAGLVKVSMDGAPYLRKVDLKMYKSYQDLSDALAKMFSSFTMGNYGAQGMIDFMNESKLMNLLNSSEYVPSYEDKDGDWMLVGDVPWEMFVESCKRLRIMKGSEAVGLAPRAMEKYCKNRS
Method in brief: (§4)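 ASK1-TIR1 or ASK1-AFB5 (0.44 μg, insect cells) with E. coli GST-IAA7 (1:10 molar), >1 h at 4°C in pH 8.0 Tris binding buffer. KD from [³H]-IAA saturation binding. Ki from competition with cold 1-NAA, 2,4-D or picloram against fixed [³H]-IAA (5–100 nM), fitted to a one-site competition model by nonlinear regression. Filter binding with scintillation read-out; triplicates.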

[5] = target: TIR1-IAA1 (Arabidopsis thaliana, UniProt P49677+Q570C0); assay: [3H]-IAA homologous competitive binding, TIR1-IAA1; settings: Kd (Mean ± SEM), TIR1-IAA1, homologous competition
Method in brief: as §1

[6] = target: TIR1-IAA17 (Arabidopsis thaliana, UniProt P93830+Q570C0); assay: [3H]-IAA homologous competitive binding, TIR1-IAA17; settings: Kd (Mean ± SEM), TIR1-IAA17, homologous competition
Method in brief: as §1

[7] = target: TIR1 (Arabidopsis thaliana, UniProt Q570C0); assay: [3H]-IAA binding at 200 nM, TIR1 alone; settings: 200 nM [3H] IAA
Method in brief: as §2

[8] = target: TIR1-IAA7^axr2-1 (Arabidopsis thaliana, UniProt Q38825+Q570C0, P87S); assay: [3H]-IAA binding at 200 nM, TIR1-IAA7 axr2-1; settings: 200 nM [3H] IAA
Method in brief: as §2

[9] = target: TIR1-IAA31 (Arabidopsis thaliana, UniProt Q570C0+Q8H174); assay: [3H]-IAA binding, TIR1-IAA31
Method in brief: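 ASK1-TIR1 (insect cells, 0.44 μg) and full-length GST-IAA31 (E. coli, 1:10 molar) were incubated with [³H]-IAA >1 h at 4°C in pH 8.0 Tris buffer, then filter-bound and scintillation counted. KD came from nonlinear regression of saturation and/or homologous competition binding data; independent assays run in triplicate.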

[10] = target: TIR1-DI-DII (Arabidopsis thaliana, UniProt Q38825+Q570C0); assay: [3H]-IAA saturation binding, TIR1-DI-DII
Method in brief: as §3

[11] = target: TIR1-IAA7 K35Q (Arabidopsis thaliana, UniProt Q38825+Q570C0, K35Q); assay: [3H]-IAA binding at 200 nM, TIR1-IAA7 K35Q; settings: 200 nM [3H]-IAA, Lys35Gln mutant compared to TIR1-IAA7
[12] = target: TIR1-bdl (Arabidopsis thaliana, UniProt Q570C0); assay: [3H]-IAA binding at 200 nM, TIR1-ASK1 with bdl; settings: 200 nM [3H] IAA, TIR1-ASK1 and bdl
Method in brief: as §2

[13] = test system: TIR1-slr; assay: [3H]-IAA binding at 200 nM, TIR1-ASK1 with slr; set-up: species or system Arabidopsis thaliana; settings: 200 nM [3H] IAA, TIR1-ASK1 and slr
Method in brief: as §2

[14] = target: IAA7 DII (Arabidopsis thaliana, UniProt Q38825); assay: [3H]-IAA binding at 200 nM, IAA7 DII peptide alone; settings: 200 nM [3H] IAA
Method in brief: as §2

[15] = target: TIR1-IAA12 GWPPVR (Arabidopsis thaliana, UniProt Q38830+Q570C0, G77R/I76V); assay: [3H]-IAA saturation binding, TIR1-IAA12 GWPPVR
Method in brief: as §3

[16] = target: TIR1-IAA7 K35Q R36Q (Arabidopsis thaliana, UniProt Q38825+Q570C0, K35Q/R36Q); assay: [3H]-IAA binding at 200 nM, TIR1-IAA7 K35Q R36Q; settings: 200 nM [3H]-IAA, Lys35Gln Arg36Gln mutant compared to TIR1-IAA7
[17] = target: AFB5-IAA7 (Arabidopsis thaliana, UniProt Q38825+Q9LTX2); assay: [3H]-IAA radioligand binding
Method in brief: as §4

[18] = target: T2, TIR1-IAA7 DII (Arabidopsis thaliana, UniProt Q38825+Q570C0, DEL96-243); assay: Surface plasmon resonance, TIR1 over immobilized IAA7 DII peptide; type: binding; settings: co-injection of TIR1 with auxin, vs no auxin
[19] = target: TIR1-IAA14 (Arabidopsis thaliana, UniProt Q38832+Q570C0); assay: [3H]-IAA homologous competitive binding, TIR1-IAA14; settings: TIR1-IAA14, homologous competition
Method in brief: as §1

[20] = target: T2, TIR1-IAA7 DII; assay: [3H]-IAA saturation binding, TIR1 with biotinylated IAA7 DII peptide; settings: Kd (Mean ± SEM), TIR1-biotinylated peptide DII of IAA7, saturation binding

- Kd [1]: ~75 nM and 75 nM
- binding of [3H] IAA [2]: lacked appreciable binding
- Kd [3]: 17 ± 3.43 nM
- Kd [4]: 17.8 ± 7.81 nM
- Kd [5]: 44.3 ± 6.67 nM
- Kd [6]: 33 ± 3 nM
- binding of [3H] IAA [7]: lacked appreciable binding
- binding of [3H] IAA [8]: did not bind auxin
- Kd [9]: > 1000 nM
- Kd [10]: 13.8 ± 4.63 nM
- auxin binding diminished [11]: around 50%
- specific binding of [3H] IAA [12]: abolish specific auxin binding
- specific binding of [3H] IAA [13]: abolish specific auxin binding
- binding of [3H] IAA [14]: lacked appreciable binding
- Kd [15]: 72.5 ± 21.6 nM
- auxin binding diminished [16]: around 50%
- Kd [17]: 51.3 ± 12.6 nM
- TIR1 association with the DII peptide (SPR) [18]: enhanced association with the peptide
- Kd [19]: 10.1 nM
- Kd [20]: 218 nM
Compound: O=C(O)Cc1c[nH]c2ccccc12 [IAA, Indole-3-acetic acid]
